From PMC5697680 (Clinical Pharmacology in Drug Development, 2017)

Columns and labels:
[1] = Tolerability assessment; format: in vivo, healthy adults
Procedure, shortened: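 Healthy adults (18-65 years) got five single oral 20 mg doses of test compound (granule suspension or dispersible tablet in low- or high-mineral water, immediate or after 30-minute hold). Dosing followed a Latin square, fasted in the morning, with at least 7 days' washout. AEs and SAEs were recorded from first dose to follow-up at least 7 days post-dose, along with labs, vital signs, ECG and physical exams. Results were summarized as subject numbers and percentages.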

[2] = cited from earlier work
[3] = system: OCT2/MATE renal transporter; conditions: results in increased exposure to OCT2 substrates such as metformin; cited from earlier work

In the case of `C[C@@H]1CCO[C@H]2Cn3cc(C(=O)NCc4ccc(F)cc4F)c(=O)c(O)c3C(=O)N12` [DTG, Dolutegravir], the “AEs reported, number of subjects” value ([1]; 15 participants, all five single 20 mg treatments) is reported as 9 subjects, the “SAEs, AEs leading to withdrawal, or deaths” value ([1]; 15 participants, all treatments) is reported as “No SAEs” and the “drug‐related AEs (nausea, mild), number of subjects” value ([1]; two reports of nausea in one subject, resolved on the same day) is reported as 1 n. The “reduction of DTG exposure by magnesium‐ and aluminum‐containing antacid” value ([2]; concomitant administration) was 70%, the “reduction of DTG plasma exposure by calcium supplement” value ([2]; fasting conditions) was 39% and the “reduction of DTG plasma exposure by iron supplement” value ([2]; fasting conditions) was 54%. The “effect on OCT2/MATE renal transporter” value [3] was “inhibition”.
